The text below walks through data of ChEMBL document CHEMBL1152466, “Hepatitis B virus e antigen loss during adefovir dipivoxil therapy is associated with enhanced virus-specific CD4+ T-cell reactivity” (2008).

For experiment [1], the system named is PBMC. The experiment is described as follows: Increase in HBV-specific IL12p70 level in HBcAg-stimulated human PBMC at 10 to 30 mg per day by ELISA. It is filed as functional, cell-based. For orientation: In an ELISA, binding on a coated surface is turned into a signal by an enzyme label.
Experiment [2] concerns Hepatitis B virus. The experiment can be described thus: Antiviral activity against HBV infected patients assessed as ALT level at 10 to 30 mg per day after 48 weeks […]. It is filed as functional.
Experiment [3] relates to Hepatitis B virus. The experiment can be described thus: Antiviral activity against HBV infected in human assessed as reduction in serum viral DNA level at 10 to 30 mg per day after 48 weeks. It is filed as functional.
The species named for experiment [4] is Homo sapiens. The experiment is described as follows: Increase in HBV-specific IFN-gamma-producing CD4+ cell proliferation in patients with […] chronic hepatitis B assessed as [3H]thymidine incorporation after 16 weeks by beta counting relative to baseline. The class given is functional, organism-based. A digest of the protocol: (§1)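 Freshly isolated patient PBMC (density gradient) at 2 × 10⁶/ml in RPMI with 10% human AB serum. rHBcAg (1 μg/ml) was added to quadruplicate wells, with tetanus toxoid (0.5 μg/ml) and phytohemagglutinin (1 μg/ml) as controls. After 6 days, 0.5 μCi/well [³H]thymidine pulse and beta counting. Stimulation index = mean cpm antigen/medium. The positive cutoff was mean + 3 SD of 15–20 controls per center.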
For orientation: Uptake of a labelled nucleoside into DNA is a usual measure of proliferation.

The species named for experiment [5] is Homo sapiens. The experiment can be described thus: Increase in HBV-specific IFN-gamma-producing CD4+ cell proliferation in patients with […] chronic hepatitis B assessed as [3H]thymidine incorporation after 40 weeks by beta counting relative to baseline. The class given is functional, organism-based. In a few lines: as §1
For experiment [6], the species on record is Homo sapiens. The experiment can be described thus: Increase in HBV-specific IFN-gamma-producing CD4+ cell proliferation in patients with […] chronic hepatitis B assessed as [3H]thymidine incorporation after 48 weeks by beta counting relative to baseline. It is filed as functional, organism-based. A digest of the protocol:
as §1

The species named for experiment [7] is Homo sapiens. The experiment is described as follows: Increase in HBV-specific IFN-gamma-producing CD4+ cell proliferation in patients with […] chronic hepatitis B assessed as [3H]thymidine incorporation by beta counting relative to baseline. The class given is functional. A digest of the protocol:
as §1

For experiment [8], the system named is PBMC. The experiment can be described thus: Increase in HBV-specific IFN-gamma production in HBcAg-stimulated human PBMC assessed as INFgamma production index at 10 to 30 mg per day after 4 weeks […]. The class given is functional. In a few lines: (§2)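 PBMC at 3 × 10⁶/ml in RPMI with 10% human AB serum, cultured in quadruplicate for 6 days with or without rHBcAg (1 μg/ml). IFN-γ in cell-free supernatants (kept at −20°C) was measured by ELISA. Index = mean pg/ml IFN-γ of the four HBcAg-stimulated replicates divided by that of medium-only cultures, calculated at each protocol time point.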

The test system of experiment [9] is PBMC. The experiment is described as follows: Increase in HBV-specific IFN-gamma production in HBcAg-stimulated human PBMC assessed as INFgamma production index at 10 to 30 mg per day after 8 weeks by […]. The class given is functional. A digest of the protocol:
as §2

The test system of experiment [10] is PBMC. The experiment can be described thus: Increase in HBV-specific IFN-gamma production in HBcAg-stimulated human PBMC assessed as INFgamma production index at 10 to 30 mg per day after 16 weeks […]. The class given is functional. In a few lines:
as §2

The subject of experiment [11] is PBMC. The experiment is described as follows: Increase in HBV-specific IFN-gamma production in HBcAg-stimulated human PBMC assessed as INFgamma production index at 10 to 30 mg per day after 24 weeks by […]. It is filed as functional. A digest of the protocol:
as §2

The subject of experiment [12] is PBMC. The experiment is described as follows: Increase in HBV-specific IFN-gamma production in HBcAg-stimulated human PBMC assessed as INFgamma production index at 10 to 30 mg per day after 40 weeks by […]. It is filed as functional. In a few lines:
as §2

For experiment [13], the system named is PBMC. The experiment can be described thus: Increase in HBV-specific IFN-gamma production in HBcAg-stimulated human PBMC assessed as INFgamma production index at 10 to 30 mg per day after 48 weeks by […]. It is filed as functional. A digest of the protocol:
as §2

Experiment [14] deals with PBMC. The experiment can be described thus: Increase in HBV-specific IL8 in HBcAg-stimulated human PBMC at 10 to 30 mg per day by ELISA. The class given is functional, cell-based.
Experiment [15] concerns PBMC. The experiment is described as follows: Increase in HBV-specific IP10 in HBcAg-stimulated human PBMC at 10 to 30 mg per day by ELISA. The class given is functional, cell-based.
For experiment [16], the system named is PBMC. The experiment can be described thus: Increase in HBV-specific Fas ligand level in HBcAg-stimulated human PBMC at 10 to 30 mg per day by ELISA. The class given is functional, cell-based.
In experiment [17] the test system is PBMC. The experiment is described as follows: Increase in HBV-specific IL2 level in HBcAg-stimulated human PBMC at 10 to 30 mg per day by ELISA. The class given is functional, cell-based.
The subject of experiment [18] is PBMC. The experiment is described as follows: Increase in HBV-specific IL5 level in HBcAg-stimulated human PBMC at 10 to 30 mg per day by ELISA. The class given is functional, cell-based.
For experiment [19], the species on record is Homo sapiens. The experiment can be described thus: Serum IL10 level in human at baseline at 10 to 30 mg per day by cytometric bead array.

Structures are written as SMILES. Activity calls are given as the source filed them.

`CC(C)(C)C(=O)OCOP(=O)(COCCn1cnc2c(N)ncnc21)OCOC(=O)C(C)(C)C` [ADEFOVIR DIPIVOXIL]: the outcome in the experiment on PBMC [1], in the experiment on PBMC [16], with PBMC [17] and in the experiment on PBMC [18] was inactive. The Activity with Hepatitis B virus [2] is 35 IU/ml; with Hepatitis B virus [3], -5.3 log10CFU/ml; in the experiment listed under Homo sapiens [7] it was 15%; in the experiment with PBMC [8] it was 58.9; with PBMC [9], 184.3; in the experiment on PBMC [10] it was 63.9. Besides, the Activity was found to be 26.3 in the experiment with PBMC [11], 61.5 with PBMC [12], 18 in the experiment on PBMC [13] and 32 pg/mL in the experiment filed under Homo sapiens [19]. Moreover, the outcome in the experiment filed under Homo sapiens [4], in the experiment filed under Homo sapiens [5], in the experiment listed under Homo sapiens [6], in the experiment with PBMC [14] and with PBMC [15] was Active.
